{"data": "Experimental data collected from several papers", "target": "Rhodopsin kinase GRK1 (GRK1, Homo sapiens, UniProt Q15835)", "Residues used in one study (Q15835 1-563)": "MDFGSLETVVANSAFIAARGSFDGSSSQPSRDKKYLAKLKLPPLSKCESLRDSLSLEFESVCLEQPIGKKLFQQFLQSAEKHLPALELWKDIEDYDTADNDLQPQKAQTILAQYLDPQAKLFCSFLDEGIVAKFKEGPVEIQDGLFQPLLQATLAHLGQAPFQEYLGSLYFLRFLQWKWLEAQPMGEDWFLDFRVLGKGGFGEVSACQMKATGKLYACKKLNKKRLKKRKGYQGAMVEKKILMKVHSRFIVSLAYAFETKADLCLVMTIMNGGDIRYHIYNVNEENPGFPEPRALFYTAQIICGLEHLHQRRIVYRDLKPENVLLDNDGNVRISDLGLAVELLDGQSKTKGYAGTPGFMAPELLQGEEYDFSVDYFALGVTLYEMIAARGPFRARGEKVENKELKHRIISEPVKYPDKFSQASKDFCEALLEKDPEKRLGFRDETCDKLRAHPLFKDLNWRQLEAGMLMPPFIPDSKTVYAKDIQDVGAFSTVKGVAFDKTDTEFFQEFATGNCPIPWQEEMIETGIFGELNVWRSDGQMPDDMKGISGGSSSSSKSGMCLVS", "note": "Each line is one published result; the experiments were not run side by side."}
{"Compound": "COc1ccc2oc(-c3ccc4nc(N)oc4c3)c/c(=N\\c3ccccc3NC(=O)CCN)c2c1", "read-out": "binding", "concentration": "1 µM", "measurement": "remaining binding", "result": "98%"}
{"Compound": "C1=C/COCc2cc(ccc2OCCN2CCCC2)Nc2nccc(n2)-c2cccc(c2)COC/1", "read-out": "binding", "concentration": "0.1 µM", "measurement": "remaining binding", "result": "94%"}
{"Compound": "C=CC(=O)N1CCC([C@@H]2CCNc3c(C(N)=O)c(-c4ccc(Oc5ccccc5)cc4)nn32)CC1", "read-out": "enzyme activity", "action": "inhibitor", "concentration": "1 µM", "measurement": "inhibition", "result": "34%"}
{"Compound": "CCCCC(=O)Nc1ccc(-c2ccc3ncn(CCC)c(=O)c3c2)cn1", "read-out": "binding", "method": "competition with immobilised ligand", "concentration": "0.5 µM", "measurement": "remaining binding", "result": "96%"}
{"Compound": "C[C@H]1CC[C@H](n2c3cnccc3c3cnc(Nc4ccc5c(n4)CCN(C(=O)CO)C5)nc32)CC1", "read-out": "cell-free assay", "concentration": "1 µM", "measurement": "remaining signal", "result": "100%"}
{"Compound": "CO[C@@H]1[C@H](N(C)C(=O)c2ccccc2)C[C@H]2O[C@]1(C)n1c3ccccc3c3c4c(c5c6ccccc6n2c5c31)C(=O)NC4", "read-out": "enzyme activity", "action": "inhibitor", "concentration": "1 µM", "measurement": "inhibition", "result": "94%"}
{"Compound": "CC(C)S(=O)(=O)c1ccc2nccc(Nc3ccc4sc(C5CCCC5)nc4c3)c2c1", "read-out": "enzyme activity", "action": "inhibitor", "concentration": "1 µM", "measurement": "activity vs control", "result": "112%"}
{"Compound": "COc1ccc2[nH]c3c4[nH]c5ccc(OC)cc5c4c4c(c3c2c1)C(=O)NC4=O", "read-out": "binding", "concentration": "1 µM", "measurement": "remaining binding", "result": "95%"}
